The record followed here is ChEMBL document CHEMBL4011629, “New Disubstituted Quindoline Derivatives Inhibiting Burkitt's Lymphoma Cell Proliferation by Impeding c-MYC Transcription” (J Med Chem, 2017).

Experiment [1] can be described thus: Stabilization of c-Myc Pu27 G-quadruplex DNA (unknown origin) assessed as induction of parallel G-quadruplex formation in absence of K+ ions by CD spectroscopic analysis.
Experiment [2] can be described thus: Binding affinity to 5'-FAM labeled c-Myc Pu27 G-quadruplex DNA (unknown origin) in presence of K+ ions by MST analysis. In a few lines: (§1)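 The DNA was annealed at 95 °C for 5 min, slowly cooled and held at 4 °C overnight. Ligand was run as a 12-point series, 0–20 μM for Pu27 and up to 200 μM for duplex. MST was measured, and KD was fitted to a Hill model from three replicates.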

Experiment [3] in a line: Stabilization of c-Myc Pu27 G-quadruplex DNA (unknown origin) assessed as induction of parallel G-quadruplex formation in absence of K+ ions by CD spectroscopic analysis. Put shortly: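 CD spectra: Pu27 at 5 μM in 10 mM Tris-HCl pH 7.4 without or with 100 mM KCl, annealed 95 °C 5 min, slow-cooled, kept at 4 °C overnight, with ligand. Scanned 230–400 in a 4 mm quartz cuvette, 1 nm bandwidth and step, 0.5 s/point; buffer baseline subtracted.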

Experiment [4] is described as follows: Stabilization of 5'-FAM/3'-TAMRA labeled c-Myc Pu22 G-quadruplex DNA (unknown origin) assessed as change in melting temperature at 2 uM by FRET assay. In a few lines: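 FRET melting of FAM/TAMRA-labelled FPu22T (0.2 μM) in 10 mM Tris-HCl pH 7.4 with 2 mM KCl, ligand 2 μM, in a real-time PCR machine. Excitation 470 nm, emission 530 nm, read every 1 °C from 37 to 99 °C after 30 s hold at each step; ΔTm versus probe alone.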

A short description of experiment [5]: Selectivity ratio of Kd for 5'-FAM labeled duplex DNA (unknown origin) to Kd for 5'-FAM labeled c-Myc Pu27 G-quadruplex DNA (unknown origin). Put shortly:
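MST binding: FAM-Pu27 or FAM-duplex oligo at 10 μM in 10 mM Tris-HCl pH 7.4 with 150 mM KCl, annealed 95 °C 5 min, slow-cooled, held 4 °C overnight. Ligand titrated as a 12-point series, 0–20 μM for G4 or up to 200 μM for duplex. KD fitted with Hill model; three replicates.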

The subject of the next experiment is Raji. Description: Antiproliferative activity against human Raji cells after 48 hrs by MTT assay. In kind it is functional, cell-based. In a few lines: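 RAJI cells were seeded at 5 × 10^3 cells per well and treated for 48 h, with a DMSO-matched control. MTT at 0.5 mg/mL was added for 4 h at 37 °C, followed by overnight lysis at 37 °C and absorbance at 570 nm. Each assay was done in triplicate. IC50 came from the dose-dependent percentage survival versus the control.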
On the technique in general: Tetrazolium assays rely on reduction of a dye to a coloured formazan, in cell work by metabolically active cells.

Experiment [6] is described as follows: Binding affinity to 5'-FAM labeled duplex DNA (unknown origin) by MST analysis. Put shortly:
as §1

Activity calls are given as the source filed them. The calls are words filed in the database; no cut-off is given here.

As a reminder, the ΔTm is the shift of the melting midpoint relative to a reference. For orientation: IC50 means the concentration that gives 50% inhibition. A higher IC50 goes with weaker potency. As to `CCN(CC)CCCNC(=O)COc1ccc2oc3c(NCCCN(CC)CC)c4ccccc4nc3c2c1`, the result in experiment [1], in experiment [2] and in experiment [3] was Active. The ΔTm in experiment [4] lay within 13.5 to 36.7 °C. Further, the Selectivity ratio in experiment [5] lay within 2.9 to 9.7. In the experiment with Raji, this compound yielded a 50% inhibitory concentration (IC50) of 1000 to 4000 nM.
By Kd is commonly meant the free concentration of one partner at which half of the binding sites on the other are occupied at equilibrium, for simple one-to-one binding. For `CN(C)CCCNc1c2ccccc2nc2c1oc1cc(OCCN(C)C)ccc12`, the outcome in experiment [1] and in experiment [3] was Active. In experiment [2], the equilibrium dissociation constant (Kd) was 1300 to 4900 nM. In addition, in experiment [4], the thermal shift (ΔTm) lay within 22.1 to 25.2 °C. Moreover, in experiment [5], the Selectivity ratio fell in the range of 2.5 to 10.1. In the experiment with Raji, the concentration for half-maximal inhibition (IC50) is 1000 to 4000 nM.
As to `CN(C)CCCNc1c2ccccc2[n+](C)c2c1oc1ccc(OCC3CC[N+](C)(C)CC3)cc12`, the result in experiment [1], in experiment [2], in experiment [6] and in experiment [3] was Active. The thermal shift (ΔTm) in experiment [4] lay in the range of 33.1 to 36.7 °C.
Take `C[n+]1c2ccccc2c(NCCN2CCCCC2)c2oc3ccc(OCC(=O)NCCN4CCCCC4)cc3c21`: the result in experiment [1], in experiment [2], in experiment [6] and in experiment [3] was Active. Further, the ΔTm in experiment [4] stood at 30 °C.
Consider `CN(C)CCCNc1c2ccccc2[n+](C)c2c1oc1ccc(OCCC[N+](C)(C)C)cc12`, for which the outcome in experiment [1], in experiment [2], in experiment [6] and in experiment [3] was Active. The ΔTm in experiment [4] lay within 33.1 to 36.7 °C.
For the compound `C[n+]1c2ccccc2c(NCCN2CCOCC2)c2oc3ccc(OCC(=O)NCCN4CCOCC4)cc3c21`, the outcome in experiment [1], in experiment [2], in experiment [6] and in experiment [3] was Active. The ΔTm in experiment [4] was determined as 28.4 °C.
Turning to `CN(C)CCCNc1c2ccccc2nc2c1oc1c(OCCCN(C)C)cccc12`, the result in experiment [1] and in experiment [3] was Active. For the same compound, the Kd in experiment [2] was in the range of 1300 to 4900 nM. The thermal shift (ΔTm) in experiment [4] was found to be 13.5 °C. In addition, the Selectivity ratio in experiment [5] is 2.5 to 10.1. Besides, the IC50 with Raji was 1000 to 4000 nM.
For the compound `CCN(CC)CCCNC(=O)COc1ccc2oc3c(NCCCN(CC)CC)c4ccccc4[n+](C)c3c2c1`, the outcome in experiment [1], in experiment [6] and in experiment [3] was Active. Moreover, in experiment [2], the dissociation constant (Kd) amounted to 700 nM. The ΔTm in experiment [4] was 13.5 to 36.7 °C.
`CN(C)CCCNc1c2ccccc2nc2c1oc1ccc(OCCN(C)C)cc12`: the result in experiment [1] and in experiment [3] was Active. Further, the Kd in experiment [2] lay within 1300 to 4900 nM. Also, in experiment [4], the shift in melting temperature (ΔTm) lay within 22.1 to 25.2 °C. The Selectivity ratio in experiment [5] is 2.5 to 10.1. For the same compound, the IC50 in the experiment on Raji lay in the range of 1000 to 4000 nM.
As for `C[n+]1c2ccccc2c(NCCCN2CCOCC2)c2oc3ccc(OCC(=O)NCCCN4CCOCC4)cc3c21`, the outcome in experiment [1], in experiment [2], in experiment [6] and in experiment [3] was Active. The shift in melting temperature (ΔTm) in experiment [4] was determined as 36.1 °C.
In the case of `CCN(CC)CCNC(=O)COc1ccc2oc3c(NCCN(CC)CC)c4ccccc4nc3c2c1`, the result in experiment [1], in experiment [2] and in experiment [3] was Active. Besides, in experiment [4], the thermal shift (ΔTm) lay within 13.5 to 36.7 °C. The Selectivity ratio in experiment [5] fell in the range of 2.9 to 9.7. This compound also displayed an IC50 in the experiment on Raji of 1000 to 4000 nM.
As to `CN(C)CCCCNC(=O)COc1ccc2oc3c(NCCCCN(C)C)c4ccccc4[n+](C)c3c2c1`, the outcome in experiment [1], in experiment [2], in experiment [6] and in experiment [3] was Active. For the same compound, in experiment [4], the ΔTm is 13.5 to 36.7 °C.
`CCN(CC)CCNC(=O)COc1ccc2oc3c(NCCN(CC)CC)c4ccccc4[n+](C)c3c2c1`: the result in experiment [1], in experiment [6] and in experiment [3] was Active. The Kd in experiment [2] amounted to 800 nM. The shift in melting temperature (ΔTm) in experiment [4] was in the range of 13.5 to 36.7 °C.
As for `O=C(COc1ccc2oc3c(NCCN4CCCCC4)c4ccccc4nc3c2c1)NCCN1CCCCC1`, the outcome in experiment [1], in experiment [2] and in experiment [3] was Active. For the same compound, in experiment [4], the ΔTm was 13.5 to 36.7 °C. Besides, the Selectivity ratio in experiment [5] lay in the range of 2.9 to 9.7. Further, in the experiment on Raji, the half-maximal inhibitory concentration (IC50) lay within 1000 to 4000 nM.
Turning to `CN(C)CCNC(=O)COc1ccc2oc3c(NCCN(C)C)c4ccccc4[n+](C)c3c2c1`, the outcome in experiment [1], in experiment [2], in experiment [6] and in experiment [3] was Active. Besides, the ΔTm in experiment [4] lay within 13.5 to 36.7 °C.
`CN(C)CCNc1c2ccccc2nc2c1oc1ccc(OCCN(C)C)cc12`: the outcome in experiment [1] and in experiment [3] was Active. The Kd in experiment [2] lay within 1300 to 4900 nM. In addition, the ΔTm in experiment [4] was in the range of 13.5 to 36.7 °C. Moreover, the Selectivity ratio in experiment [5] fell in the range of 2.5 to 10.1. This compound also had a concentration for half-maximal inhibition (IC50) in the experiment with Raji of 1000 to 4000 nM.
`C[n+]1c2ccccc2c(NCCCN2CCCCC2)c2oc3ccc(OCC(=O)NCCCN4CCCCC4)cc3c21`: the outcome in experiment [1], in experiment [2], in experiment [6] and in experiment [3] was Active. Besides, in experiment [4], the shift in melting temperature (ΔTm) worked out at 35.2 °C.
For the compound `CN(C)CCNC(=O)COc1ccc2oc3c(NCCN(C)C)c4ccccc4nc3c2c1`, the result in experiment [1], in experiment [2] and in experiment [3] was Active. For the same compound, in experiment [4], the shift in melting temperature (ΔTm) fell in the range of 13.5 to 36.7 °C. In addition, the Selectivity ratio in experiment [5] was in the range of 2.9 to 9.7. Moreover, the IC50 with Raji is 1000 to 4000 nM.
For `CN(C)CCCNc1c2ccccc2nc2c1oc1cc(OCCCN(C)C)ccc12`, the result in experiment [1] and in experiment [3] was Active. For the same compound, the dissociation constant (Kd) in experiment [2] was 1300 to 4900 nM. The ΔTm in experiment [4] is 22.1 to 25.2 °C. Further, the Selectivity ratio in experiment [5] lay in the range of 2.5 to 10.1. Also, the IC50 in the experiment with Raji was in the range of 1000 to 4000 nM.
Regarding `CN(C)CCCNc1c2ccccc2[n+](C)c2c1oc1ccc(OCC[N+](C)(C)C)cc12`, the outcome in experiment [1], in experiment [2], in experiment [6] and in experiment [3] was Active. For the same compound, in experiment [4], the shift in melting temperature (ΔTm) is 33.1 to 36.7 °C.
Turning to `CN(C)CCNc1c2ccccc2[n+](C)c2c1oc1ccc(OCC[N+](C)(C)C)cc12`, the result in experiment [1], in experiment [2], in experiment [6] and in experiment [3] was Active. In addition, the ΔTm in experiment [4] is 33.1 to 36.7 °C.
Take `CN(C)CCCNc1c2ccccc2nc2c1oc1ccc(OCCCN(C)C)cc12`: the outcome in experiment [1] and in experiment [3] was Active. Moreover, the Kd in experiment [2] is 1300 to 4900 nM. The shift in melting temperature (ΔTm) in experiment [4] was in the range of 22.1 to 25.2 °C. For the same compound, in experiment [5], the Selectivity ratio fell in the range of 2.5 to 10.1. The compound further yielded an IC50 in the experiment on Raji of 1000 to 4000 nM.
`CN(C)CCCNC(=O)COc1ccc2oc3c(NCCCN(C)C)c4ccccc4[n+](C)c3c2c1`: the outcome in experiment [1], in experiment [2], in experiment [6] and in experiment [3] was Active. The ΔTm in experiment [4] stood at 35.6 °C.
Regarding `CN(C)CCCNC(=O)COc1ccc2oc3c(NCCCN(C)C)c4ccccc4nc3c2c1`, the result in experiment [1], in experiment [2] and in experiment [3] was Active. The ΔTm in experiment [4] came to 21.2 °C. Also, in experiment [5], the Selectivity ratio lay within 2.9 to 9.7. Moreover, the half-maximal inhibitory concentration (IC50) in the experiment on Raji is 1000 to 4000 nM.
Take `CN(C)CCCNc1c2ccccc2nc2c1oc1c(OCCN(C)C)cccc12`: the outcome in experiment [1] and in experiment [3] was Active. Moreover, the Kd in experiment [2] lay in the range of 1300 to 4900 nM. The ΔTm in experiment [4] amounted to 18.6 °C. The Selectivity ratio in experiment [5] was in the range of 2.5 to 10.1. In the experiment with Raji, this compound had a half-inhibitory concentration (IC50) of 1000 to 4000 nM.
`CN1CCN(CCNC(=O)COc2ccc3oc4c(NCCN5CCN(C)CC5)c5ccccc5[n+](C)c4c3c2)CC1`: the outcome in experiment [1], in experiment [2], in experiment [6] and in experiment [3] was Active. The ΔTm in experiment [4] was 13.5 to 36.7 °C.
